Reference: ChEMBL document CHEMBL4837214, “Design, synthesis, and biological evaluation of novel tetrahydroprotoberberine derivatives to reduce SREBPs expression for the treatment of hyperlipidemia” (Eur J Med Chem, 2021)
Calls of active or inactive are those of the source. The calls are words filed in the database; no cut-off is given here.

tested on: HepG2; test: Cytotoxicity against human HepG2 cells assessed as reduction in cell viability at 10 uM after 24 hrs by CCK8 assay; type: functional

`COc1cc2c(cc1OC)C1Cc3ccc(OC)c(OC(=O)c4cccc(Br)c4)c3CN1CC2` (centres undefined) was tested. Which Activity did it give?
Its Activity is 80.2%.

How did the Activity turn out when `CCS(=O)(=O)Oc1c(OC)ccc2c1CN1CCc3cc(OC)c(OC)cc3C1C2` (centres undefined) was run?
Its Activity is 87.7%.

With `COc1cc2c(cc1OC)C1Cc3ccc(OC)c(OC(=O)C4CCCCC4)c3CN1CC2` (centres undefined) as the compound, how does the Activity read?
Its Activity is 85.5%.

How did the Activity turn out when `COc1ccc2c(c1OC(=O)C(C)(C)CCl)CN1CCc3cc4c(cc3C1C2)OCO4` (centres undefined) was run?
Its Activity is 99.6%.

Which Activity does the source give for `COc1cc2c(cc1OC)C1Cc3ccc(OC)c(OS(=O)(=O)c4ccc(Br)cc4)c3CN1CC2` (centres undefined) here?
Its Activity is 86.5%.

With `COc1cc2c(cc1OC)C1Cc3ccc(OC)c(OC(=O)c4ccco4)c3CN1CC2` (centres undefined) as the compound, how does the Activity read?
The Activity was 80.9%.

For `COc1ccc2c(c1OS(=O)(=O)c1c(C)cc(C)cc1C)CN1CCc3cc4c(cc3C1C2)OCO4` (centres undefined), which Activity is on record?
The Activity was 80.7%.

How did the Activity turn out when `COc1ccc2c(c1OC(=O)C13CC4CC(CC(C4)C1)C3)CN1CCc3cc4c(cc3C1C2)OCO4` (centres undefined) was run?
Its Activity is 80.2%.

Which Activity does the source give for `COc1cc2c(cc1OC)C1Cc3ccc(OC)c(OC(=O)c4ccc(CCl)cc4)c3CN1CC2` (centres undefined) here?
Its Activity is 88.3%.

Which Activity does the source give for `COc1ccc2c(c1OC(=O)c1ccc(CCl)cc1)CN1CCc3cc4c(cc3C1C2)OCO4` (centres undefined) here?
The Activity was 97.8%.

How did the Activity turn out when `COc1cc2c(cc1OC)C1Cc3ccc(OC)c(OS(=O)(=O)c4ccccc4[N+](=O)[O-])c3CN1CC2` (centres undefined) was run?
Its Activity is 84.8%.

`COc1ccc2c(c1OCc1cc(F)ccc1F)CN1CCc3cc4c(cc3C1C2)OCO4` (centres undefined) was tested. Which Activity did it give?
Its Activity is 87.7%.

For `COc1cc2c(cc1OC)C1Cc3ccc(OC)c(OS(=O)(=O)c4c(C)cc(C)cc4C)c3CN1CC2` (centres undefined), which Activity is on record?
Its Activity is 73.3%.

`COc1cc2c(cc1OC)C1Cc3ccc(OC)c(OC(=O)C(C)(C)CCl)c3CN1CC2` (centres undefined) was tested. Which Activity did it give?
Its Activity is 91.2%.

How did the Activity turn out when `COc1cc2c(cc1OC)C1Cc3ccc(OC)c(OC(=O)C45CC6CC(CC(C6)C4)C5)c3CN1CC2` (centres undefined) was run?
The Activity was 99.3%.

How did the Activity turn out when `COc1ccc2c(c1OS(=O)(=O)c1c(C(C)C)cc(C(C)C)cc1C(C)C)CN1CCc3cc4c(cc3C1C2)OCO4` (centres undefined) was run?
Its Activity is 92.8%.

Which Activity does the source give for `CCCOc1c(OC)ccc2c1CN1CCc3cc4c(cc3C1C2)OCO4` (centres undefined) here?
Its Activity is 101.5%.

Which Activity does the source give for `COc1ccc2c(c1OS(=O)(=O)c1cc(C)ccc1C)CN1CCc3cc4c(cc3C1C2)OCO4` (centres undefined) here?
The Activity was 84.5%.

`COc1cc2c(cc1OC)C1Cc3ccc(OC)c(OC(=O)C4CC4)c3CN1CC2` (centres undefined) was tested. Which Activity did it give?
Its Activity is 91.2%.

Which Activity does the source give for `COc1cc2c(cc1OC)C1Cc3ccc(OC)c(OC(=O)c4ccc(F)cc4)c3CN1CC2` (centres undefined) here?
The Activity was 95.1%.

For `COc1ccc2c(c1OS(=O)(=O)c1ccc(F)cc1)CN1CCc3cc4c(cc3C1C2)OCO4` (centres undefined), which Activity is on record?
The Activity was 86.8%.

How did the Activity turn out when `COc1cc2c(cc1OC)C1Cc3ccc(OC)c(OS(=O)(=O)c4c(C(C)C)cc(C(C)C)cc4C(C)C)c3CN1CC2` (centres undefined) was run?
The Activity was 91.1%.

How did the Activity turn out when `COc1ccc2c(c1OS(=O)(=O)c1ccccc1[N+](=O)[O-])CN1CCc3cc4c(cc3C1C2)OCO4` (centres undefined) was run?
Its Activity is 88.8%.

How did the Activity turn out when `COc1ccc2c(c1OC(=O)c1ccco1)CN1CCc3cc4c(cc3C1C2)OCO4` (centres undefined) was run?
Its Activity is 83.9%.

`COc1ccc2c(c1OC(=O)c1ccc(F)cc1)CN1CCc3cc4c(cc3C1C2)OCO4` (centres undefined) was tested. Which Activity did it give?
Its Activity is 85.6%.

How did the Activity turn out when `COc1ccc2c(c1OC(=O)c1cccc(C)c1)CN1CCc3cc4c(cc3C1C2)OCO4` (centres undefined) was run?
The Activity was 90.1%.

Which Activity does the source give for `CCOc1c(OC)ccc2c1CN1CCc3cc4c(cc3C1C2)OCO4` (centres undefined) here?
Its Activity is 87.7%.

With `COc1cc2c(cc1OC)C1Cc3ccc(OC)c(OS(=O)(=O)c4cc(C)ccc4C)c3CN1CC2` (centres undefined) as the compound, how does the Activity read?
The Activity was 81.4%.

For `COc1ccc2c(c1OC(=O)C1CC1)CN1CCc3cc4c(cc3C1C2)OCO4` (centres undefined), which Activity is on record?
The Activity was 90.7%.

How did the Activity turn out when `COc1ccc2c(c1OC(=O)C1CCCCC1)CN1CCc3cc4c(cc3C1C2)OCO4` (centres undefined) was run?
Its Activity is 90.7%.

Which Activity does the source give for `COc1cc2c(cc1OC)C1Cc3ccc(OC)c(OS(=O)(=O)c4cccs4)c3CN1CC2` (centres undefined) here?
Its Activity is 89.2%.

`COc1ccc2c(c1OC(=O)c1cccc(Br)c1)CN1CCc3cc4c(cc3C1C2)OCO4` (centres undefined) was tested. Which Activity did it give?
Its Activity is 85%.

With `COc1cc2c(cc1OC)C1Cc3ccc(OC)c(OS(=O)(=O)c4ccc(Cl)c([N+](=O)[O-])c4)c3CN1CC2` (centres undefined) as the compound, how does the Activity read?
Its Activity is 94.7%.

For `CCOc1ccccc1C(=O)Oc1c(OC)ccc2c1CN1CCc3cc4c(cc3C1C2)OCO4` (centres undefined), which Activity is on record?
Its Activity is 96%.

For `CCCC(CCC)C(=O)Oc1c(OC)ccc2c1CN1CCc3cc(OC)c(OC)cc3C1C2` (centres undefined), which Activity is on record?
Its Activity is 97.9%.

`COc1cc2c(cc1OC)C1Cc3ccc(OC)c(OC(=O)c4cccc(C)c4)c3CN1CC2` (centres undefined) was tested. Which Activity did it give?
Its Activity is 84.3%.

With `COc1ccc2c(c1OS(=O)(=O)c1ccc(Cl)c([N+](=O)[O-])c1)CN1CCc3cc4c(cc3C1C2)OCO4` (centres undefined) as the compound, how does the Activity read?
Its Activity is 93.4%.

With `C/C=C/C(=O)Oc1c(OC)ccc2c1CN1CCc3cc(OC)c(OC)cc3C1C2` (centres undefined) as the compound, how does the Activity read?
Its Activity is 81.7%.

For `CCCCOc1c(OC)ccc2c1CN1CCc3cc4c(cc3C1C2)OCO4` (centres undefined), which Activity is on record?
Its Activity is 98.1%.

`CCCS(=O)(=O)Oc1c(OC)ccc2c1CN1CCc3cc(OC)c(OC)cc3C1C2` (centres undefined) was tested. Which Activity did it give?
Its Activity is 80.2%.

`C/C=C/C(=O)Oc1c(OC)ccc2c1CN1CCc3cc4c(cc3C1C2)OCO4` (centres undefined) was tested. Which Activity did it give?
Its Activity is 84.3%.

Which Activity does the source give for `COc1cc2c(cc1OC)C1Cc3ccc(OC)c(OS(=O)(=O)c4ccc(F)cc4)c3CN1CC2` (centres undefined) here?
The Activity was 93.4%.

`COc1ccc2c(c1OS(=O)(=O)c1cccs1)CN1CCc3cc4c(cc3C1C2)OCO4` (centres undefined) was tested. Which Activity did it give?
The Activity was 93.4%.

For `C=C(C)C(=O)Oc1c(OC)ccc2c1CN1CCc3cc(OC)c(OC)cc3C1C2` (centres undefined), which Activity is on record?
Its Activity is 95.4%.

`CCOc1ccccc1C(=O)Oc1c(OC)ccc2c1CN1CCc3cc(OC)c(OC)cc3C1C2` (centres undefined) was tested. Which Activity did it give?
Its Activity is 84.6%.

tested on: HepG2; test: Down regulation of intracellular TC level in human HepG2 cells at 10 uM measured after 24 hrs; type: functional, cell-based
Summary of the method: (§1)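 HepG2 cells grown in six-well plates and exposed 24 h to compound at […]. Cells collected in PBS and sonicated (5 s on, 10 s off, 60 s total). Total cholesterol or triglyceride measured with a colorimetric determination kit.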

For `CCCOc1c(OC)ccc2c1CN1CCc3cc4c(cc3C1C2)OCO4` (centres undefined), which Activity is on record?
The Activity was “Active”.

With `COc1cc2c(cc1OC)C1Cc3ccc(OC)c(OC(=O)C4CC4)c3CN1CC2` (centres undefined) as the compound, how does the Activity read?
Its Activity is “Active”.

How did the Activity turn out when `COc1cc2c(cc1OC)C1Cc3ccc(OC)c(OS(=O)(=O)c4c(C(C)C)cc(C(C)C)cc4C(C)C)c3CN1CC2` (centres undefined) was run?
Its Activity is “Active”.

For `COc1ccc2c(c1OCc1ccc([N+](=O)[O-])cc1)CN1CCc3cc4c(cc3C1C2)OCO4` (centres undefined), which Activity is on record?
Its Activity is “Active”.

tested on: HepG2; test: Down regulation of intracellular TG level in human HepG2 cells at 10 uM measured after 24 hrs; type: functional, cell-based; summary of the method: as §1

`CCCOc1c(OC)ccc2c1CN1CCc3cc4c(cc3C1C2)OCO4` (centres undefined) was tested. Which Activity did it give?
Its Activity is “Active”.

How did the Activity turn out when `COc1cc2c(cc1OC)C1Cc3ccc(OC)c(OC(=O)C4CC4)c3CN1CC2` (centres undefined) was run?
Its Activity is “Active”.

With `COc1cc2c(cc1OC)C1Cc3ccc(OC)c(OS(=O)(=O)c4c(C(C)C)cc(C(C)C)cc4C(C)C)c3CN1CC2` (centres undefined) as the compound, how does the Activity read?
Its Activity is “Active”.

For `COc1ccc2c(c1OCc1ccc([N+](=O)[O-])cc1)CN1CCc3cc4c(cc3C1C2)OCO4` (centres undefined), which Activity is on record?
The Activity was “Active”.

Which Activity does the source give for `CCCCOc1c(OC)ccc2c1CN1CCc3cc4c(cc3C1C2)OCO4` (centres undefined) here?
The Activity was “Active”.
